Experiments:
Type in all cases: functional, cell-based
[1] = system: MCF7; assay: Cytostatic activity against human MCF7 cells after 96 hrs by colorimetric microculture assay; details: MCF7, 96 h
Method in brief: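 MCF-7 cells at 10⁴ per well, preincubated 24 h, then treated at 37 °C for 96 h with varying doses dissolved in DMSO alongside DMSO controls. Read-out: MTT colorimetry at 595 nm, viability as a fraction of control absorbance. IC50 fitted from concentration-effect curves; three experiments, mean with standard deviation.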

[2] = system: HeLa; assay: Cytostatic activity against human HeLa 229 cells after 48 hrs by colorimetric microculture assay
Method in brief: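 HeLa-229 cells plated at 4 × 10³ per well and cultured 24 h before treatment at 37 °C for 48 h with varying doses in DMSO, DMSO controls included. MTT colour measured at 595 nm. Percent viability relative to control; IC50 from concentration-effect curves. Mean of three experiments, SD given.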

[3] = system: HL-60; assay: Cytostatic activity against human HL60 cells after 24 hrs by colorimetric microculture assay; details: HL-60, 24 h
Method in brief: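 MTT assay: HL-60 cells seeded at 10⁴ per well, grown 24 h in culture medium, then exposed at 37 °C for 24 h to varying doses of compounds dissolved in DMSO, with DMSO controls. Absorbance read at 595 nm. Viability taken as treated over control absorbance. IC50 derived from concentration-effect curves; means of three experiments with standard deviation.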

IC50 [1]	IC50 [2]	IC50 [3]	SMILES
> 100 µM	> 100 µM	> 100 µM	OC[C@@H](O)[C@H]1O[C@@H](n2cnc3c(-c4ccccc4)ncnc32)[C@H](O)[C@@H]1O
> 100 µM	> 100 µM	> 100 µM	CNc1nc(Cl)nc2c1ncn2[C@@H]1O[C@H]([C@H](O)CO)[C@@H](O)[C@H]1O
> 100 µM	> 100 µM	> 100 µM	CC(=O)OC[C@@H](OC(C)=O)[C@H]1O[C@@H](n2cnc3c(N)nc(Cl)nc32)[C@H](OC(C)=O)[C@@H]1OC(C)=O
22.4 µM	24.2 µM	16.1 µM	CC(=O)OC[C@@H](OC(C)=O)[C@H]1O[C@@H](n2cnc3c(Cl)nc(Cl)nc32)[C@H](OC(C)=O)[C@@H]1OC(C)=O
> 100 µM	> 100 µM	> 100 µM	CC(=O)OC[C@@H](OC(C)=O)[C@H]1O[C@@H](n2cnc3c(-c4ccccc4)ncnc32)[C@H](OC(C)=O)[C@@H]1OC(C)=O
> 100 µM	> 100 µM	> 100 µM	CCOc1nc(Cl)nc2c1ncn2[C@@H]1O[C@H]([C@H](O)CO)[C@@H](O)[C@H]1O
> 100 µM	> 100 µM	> 100 µM	Nc1ncnc2c1ncn2[C@@H]1O[C@H]([C@H](O)CO)[C@@H](O)[C@H]1O
> 100 µM	> 100 µM	79.3 µM	CC(=O)OC[C@@H](OC(C)=O)[C@H]1O[C@@H](n2cnc3c(Cl)ncnc32)[C@H](OC(C)=O)[C@@H]1OC(C)=O
> 100 µM	> 100 µM	> 100 µM	Nc1nc(Cl)nc2c1ncn2[C@@H]1O[C@H]([C@H](O)CO)[C@@H](O)[C@H]1O
> 100 µM	> 100 µM	> 100 µM	CNc1ncnc2c1ncn2[C@@H]1O[C@H]([C@H](O)CO)[C@@H](O)[C@H]1O
54.2 µM	47.1 µM	> 100 µM	OC[C@@H](O)[C@H]1O[C@@H](n2cnc3c(Cl)nc(Cl)nc32)[C@H](O)[C@@H]1O
36.3 µM	36.3 µM	45 µM	CC(=O)O[C@H]1[C@@H](OC(C)=O)[C@H](n2cnc3c(Cl)nc(Cl)nc32)O[C@@H]1[C@H](O)CO
> 100 µM	> 100 µM	> 100 µM	OC[C@@H](O)[C@H]1O[C@@H](n2cnc3c(Cl)ncnc32)[C@H](O)[C@@H]1O
